Source: ChEMBL document CHEMBL3407339, “A novel series of thiazolyl-pyrazoline derivatives: synthesis and evaluation of antifungal activity, cytotoxicity and genotoxicity” (Eur J Med Chem, 2015)
≈ marks a conversion by molar mass, not a printed value.

How the values were obtained:
Salmonella typhimurium [1] = experiment: Mutagenicity in Salmonella typhimurium TA98 at 0.625 mg/ml after 48 hrs by AMES MPF assay in absence of Sprague-Dawley rat liver microsomal S9 fraction relative to baseline; format: toxicity, organism-based; conditions: salmonella enterica subsp. enterica serovar typhimurium
Summary of the method: (§1)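 Ames MPF fluctuation test with TA98/TA100. Overnight cultures (37 °C, 14–16 h) mixed with exposure medium; ±Aroclor-1254-induced rat liver S9 (final 4.5% v/v). Compounds in DMSO, 0.156–5 mg/mL. 90 min exposure at 37 °C, then indicator medium; 48 wells per concentration, 48 h at 37 °C, in triplicate. Yellow wells counted; fold induction over baseline (mean + 1 SD of zero-dose control).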

Candida parapsilosis = experiment: Antifungal activity against Candida parapsilosis NRLL Y 12696 after 48 hrs by broth microdilution assay; format: functional; conditions: Lodderomyces parapsilosis, NRLL Y 12696, 48 h
Summary of the method: (§2)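 Broth microdilution of DMSO stocks serially diluted in sterile water (4 to 0.0039 mg/mL). Yeasts grown on SDA at 37 °C for 24 h, suspended in double-strength PDB at 10⁵ spores/mL. Incubated at 37 °C for 48 h, then sprayed with 0.5% aqueous TTC. MIC = lowest concentration inhibiting visible growth. Ketoconazole reference.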

[Candida] zeylanoides = Antifungal activity against Candida zeylanoides NRLL Y 1774 after 48 hrs by broth microdilution assay; format: functional; conditions: Dujonia zeylanoides, NRLL Y 1774, 48 h; summary of the method: as §2
Salmonella typhimurium [2] = experiment: Mutagenicity in Salmonella typhimurium TA100 at 5 mg/ml after 48 hrs by AMES MPF assay in presence of Sprague-Dawley rat liver microsomal S9 fraction relative to baseline; format: toxicity, organism-based; conditions: salmonella enterica subsp. enterica serovar typhimurium; summary of the method: as §1
Salmonella typhimurium [3] = experiment: Mutagenicity in Salmonella typhimurium TA100 at 1.25 mg/ml after 48 hrs by AMES MPF assay in absence of Sprague-Dawley rat liver microsomal S9 fraction relative to baseline; format: toxicity, organism-based; conditions: salmonella enterica subsp. enterica serovar typhimurium; summary of the method: as §1
Salmonella typhimurium [4] = experiment: Mutagenicity in Salmonella typhimurium TA100 at 0.156 mg/ml after 48 hrs by AMES MPF assay in presence of Sprague-Dawley rat liver microsomal S9 fraction relative to baseline; format: toxicity, organism-based; conditions: salmonella enterica subsp. enterica serovar typhimurium; summary of the method: as §1
Aspergillus flavus = experiment: Antifungal activity against Aspergillus flavus NRRL 980 after 72 hrs by broth microdilution assay; format: functional; conditions: NRRL 980, 72 h
Summary of the method: (§3)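 Compounds dissolved in DMSO, diluted in sterile distilled water from 4 to 0.0039 mg/mL. Molds grown on PDA at 25 °C for 5 days, suspended in double-strength PDB at 10⁵ spores/mL. Incubated at 25 °C for 72 h; mycelial growth read under stereo microscope. MIC = lowest concentration inhibiting visible growth. Ketoconazole reference.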

A549 = experiment: Antiproliferative activity against human A549 cells after 24 hrs by XTT assay; format: functional, cell-based; conditions: A549, 24 h
Summary of the method: (§4)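 A549 cells in RPMI and NIH/3T3 cells in DMEM, each with fetal calf serum, antibiotics and 7.5% NaHCO₃, at 37 °C, 5% CO₂. Seeded at 20,000 cells/well, 24 h, then compounds added in medium at 500–3.9 doses (final DMSO <0.1%) for 24 h. XTT read after 3 h at 480 nm (ref 680 nm). IC₅₀ by non-linear regression; triplicates; cisplatin control.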

Salmonella typhimurium [5] = experiment: Mutagenicity in Salmonella typhimurium TA98 at 0.625 mg/ml after 48 hrs by AMES MPF assay in presence of Sprague-Dawley rat liver microsomal S9 fraction relative to baseline; format: toxicity, organism-based; conditions: salmonella enterica subsp. enterica serovar typhimurium; summary of the method: as §1
Salmonella typhimurium [6] = experiment: Mutagenicity in Salmonella typhimurium TA100 at 0.625 mg/ml after 48 hrs by AMES MPF assay in presence of Sprague-Dawley rat liver microsomal S9 fraction relative to baseline; format: toxicity, organism-based; conditions: salmonella enterica subsp. enterica serovar typhimurium; summary of the method: as §1
Salmonella typhimurium [7] = experiment: Mutagenicity in Salmonella typhimurium TA100 at 2.5 mg/ml after 48 hrs by AMES MPF assay in absence of Sprague-Dawley rat liver microsomal S9 fraction relative to baseline; format: toxicity, organism-based; conditions: salmonella enterica subsp. enterica serovar typhimurium; summary of the method: as §1
Candida albicans = experiment: Antifungal activity against Candida albicans ATCC 90028 after 48 hrs by broth microdilution assay; format: functional; conditions: ATCC 90028, 48 h; summary of the method: as §2
Salmonella typhimurium [8] = experiment: Mutagenicity in Salmonella typhimurium TA100 at 0.3125 mg/ml after 48 hrs by AMES MPF assay in presence of Sprague-Dawley rat liver microsomal S9 fraction relative to baseline; format: toxicity, organism-based; conditions: salmonella enterica subsp. enterica serovar typhimurium; summary of the method: as §1
Salmonella typhimurium [9] = experiment: Mutagenicity in Salmonella typhimurium TA98 at 0.156 mg/ml after 48 hrs by AMES MPF assay in presence of Sprague-Dawley rat liver microsomal S9 fraction relative to baseline; format: toxicity, organism-based; conditions: salmonella enterica subsp. enterica serovar typhimurium; summary of the method: as §1
Salmonella typhimurium [10] = experiment: Mutagenicity in Salmonella typhimurium TA98 at 5 mg/ml after 48 hrs by AMES MPF assay in absence of Sprague-Dawley rat liver microsomal S9 fraction relative to baseline; format: toxicity, organism-based; conditions: salmonella enterica subsp. enterica serovar typhimurium; summary of the method: as §1
Salmonella typhimurium [11] = experiment: Mutagenicity in Salmonella typhimurium TA98 at 2.5 mg/ml after 48 hrs by AMES MPF assay in presence of Sprague-Dawley rat liver microsomal S9 fraction relative to baseline; format: toxicity, organism-based; conditions: salmonella enterica subsp. enterica serovar typhimurium; summary of the method: as §1
Salmonella typhimurium [12] = experiment: Mutagenicity in Salmonella typhimurium TA98 at 1.25 mg/ml after 48 hrs by AMES MPF assay in absence of Sprague-Dawley rat liver microsomal S9 fraction relative to baseline; format: toxicity, organism-based; conditions: salmonella enterica subsp. enterica serovar typhimurium; summary of the method: as §1
[13] = Cytotoxicity against mouse NIH/3T3 cells after 24 hrs by XTT assay; format: cell-based; conditions: NIH3T3, 24 h; summary of the method: as §4
Salmonella typhimurium [14] = experiment: Mutagenicity in Salmonella typhimurium TA100 at 0.3125 mg/ml after 48 hrs by AMES MPF assay in absence of Sprague-Dawley rat liver microsomal S9 fraction relative to baseline; format: toxicity, organism-based; conditions: salmonella enterica subsp. enterica serovar typhimurium; summary of the method: as §1
Salmonella typhimurium [15] = experiment: Mutagenicity in Salmonella typhimurium TA98 at 1.25 mg/ml after 48 hrs by AMES MPF assay in presence of Sprague-Dawley rat liver microsomal S9 fraction relative to baseline; format: toxicity, organism-based; conditions: salmonella enterica subsp. enterica serovar typhimurium; summary of the method: as §1
Salmonella typhimurium [16] = experiment: Mutagenicity in Salmonella typhimurium TA100 at 2.5 mg/ml after 48 hrs by AMES MPF assay in presence of Sprague-Dawley rat liver microsomal S9 fraction relative to baseline; format: toxicity, organism-based; conditions: salmonella enterica subsp. enterica serovar typhimurium; summary of the method: as §1
Candida tropicalis = experiment: Antifungal activity against Candida tropicalis NRLL Y 12968 after 48 hrs by broth microdilution assay; format: functional; conditions: NRLL Y 12968, 48 h; summary of the method: as §2
Salmonella typhimurium [17] = experiment: Mutagenicity in Salmonella typhimurium TA98 at 0.3125 mg/ml after 48 hrs by AMES MPF assay in absence of Sprague-Dawley rat liver microsomal S9 fraction relative to baseline; format: toxicity, organism-based; conditions: salmonella enterica subsp. enterica serovar typhimurium; summary of the method: as §1
Pichia kudriavzevii = experiment: Antifungal activity against Candida krusei NRLL Y 7179 after 48 hrs by broth microdilution assay; format: functional; conditions: NRLL Y 7179, 48 h; summary of the method: as §2
Salmonella typhimurium [18] = experiment: Mutagenicity in Salmonella typhimurium TA98 at 5 mg/ml after 48 hrs by AMES MPF assay in presence of Sprague-Dawley rat liver microsomal S9 fraction relative to baseline; format: toxicity, organism-based; conditions: salmonella enterica subsp. enterica serovar typhimurium; summary of the method: as §1
Aspergillus niger = experiment: Antifungal activity against Aspergillus niger ATCC 1094 after 72 hrs by broth microdilution assay; format: functional; conditions: ATCC 1094, 72 h; summary of the method: as §3
Salmonella typhimurium [19] = experiment: Mutagenicity in Salmonella typhimurium TA100 at 5 mg/ml after 48 hrs by AMES MPF assay in absence of Sprague-Dawley rat liver microsomal S9 fraction relative to baseline; format: toxicity, organism-based; conditions: salmonella enterica subsp. enterica serovar typhimurium; summary of the method: as §1
Nakaseomyces glabratus = experiment: Antifungal activity against Candida glabrata clinical isolate after 48 hrs by broth microdilution assay; format: functional; summary of the method: as §2
Salmonella typhimurium [20] = experiment: Mutagenicity in Salmonella typhimurium TA98 at 2.5 mg/ml after 48 hrs by AMES MPF assay in absence of Sprague-Dawley rat liver microsomal S9 fraction relative to baseline; format: toxicity, organism-based; conditions: salmonella enterica subsp. enterica serovar typhimurium; summary of the method: as §1
Fusarium solani = experiment: Antifungal activity against Fusarium solani NRRL 13414 after 72 hrs by broth microdilution assay; format: functional; conditions: NRRL 13414, 72 h; summary of the method: as §3
Aspergillus parasiticus = experiment: Antifungal activity against Aspergillus parasiticus NRRL 465 after 72 hrs by broth microdilution assay; format: functional; conditions: NRRL 465, 72 h; summary of the method: as §3
Salmonella typhimurium [21] = experiment: Mutagenicity in Salmonella typhimurium TA98 at 0.3125 mg/ml after 48 hrs by AMES MPF assay in presence of Sprague-Dawley rat liver microsomal S9 fraction relative to baseline; format: toxicity, organism-based; conditions: salmonella enterica subsp. enterica serovar typhimurium; summary of the method: as §1
Salmonella typhimurium [22] = experiment: Mutagenicity in Salmonella typhimurium TA100 at 1.25 mg/ml after 48 hrs by AMES MPF assay in presence of Sprague-Dawley rat liver microsomal S9 fraction relative to baseline; format: toxicity, organism-based; conditions: salmonella enterica subsp. enterica serovar typhimurium; summary of the method: as §1
Salmonella typhimurium [23] = experiment: Mutagenicity in Salmonella typhimurium TA100 at 0.156 mg/ml after 48 hrs by AMES MPF assay in absence of Sprague-Dawley rat liver microsomal S9 fraction relative to baseline; format: toxicity, organism-based; conditions: salmonella enterica subsp. enterica serovar typhimurium; summary of the method: as §1
Salmonella typhimurium [24] = experiment: Mutagenicity in Salmonella typhimurium TA98 at 0.156 mg/ml after 48 hrs by AMES MPF assay in absence of Sprague-Dawley rat liver microsomal S9 fraction relative to baseline; format: toxicity, organism-based; conditions: salmonella enterica subsp. enterica serovar typhimurium; summary of the method: as §1
Salmonella typhimurium [25] = experiment: Mutagenicity in Salmonella typhimurium TA100 at 0.625 mg/ml after 48 hrs by AMES MPF assay in absence of Sprague-Dawley rat liver microsomal S9 fraction relative to baseline; format: toxicity, organism-based; conditions: salmonella enterica subsp. enterica serovar typhimurium; summary of the method: as §1

Fc1ccc(C2CC(c3ccc(Cl)s3)=NN2c2nc(-c3ccc(Cl)cc3)cs2)cc1 (stereo unspecified)
fold change (FC) (Salmonella typhimurium [1]): 0 | MIC (Candida parapsilosis): 250 µg/mL (≈ 527 µM) | MIC ([Candida] zeylanoides): 250 µg/mL (≈ 527 µM) | fold change (FC) (Salmonella typhimurium [2]): 3.92 | fold change (FC) (Salmonella typhimurium [3]): 0.33 | fold change (FC) (Salmonella typhimurium [4]): 3.23 | MIC (Aspergillus flavus): 125 µg/mL (≈ 263 µM) | IC50 (A549): 125 µg/mL (≈ 263 µM) | fold change (FC) (Salmonella typhimurium [5]): 0.95 | fold change (FC) (Salmonella typhimurium [6]): 3.46 | fold change (FC) (Salmonella typhimurium [7]): 1 | MIC (Candida albicans): 250 µg/mL (≈ 527 µM) | fold change (FC) (Salmonella typhimurium [8]): 3.92 | fold change (FC) (Salmonella typhimurium [9]): 0.68 | fold change (FC) (Salmonella typhimurium [10]): 1 | fold change (FC) (Salmonella typhimurium [11]): 0.54 | fold change (FC) (Salmonella typhimurium [12]): 0.67 | IC50 [13]: > 500 µg/mL | fold change (FC) (Salmonella typhimurium [14]): 0.67 | fold change (FC) (Salmonella typhimurium [15]): 0.81 | fold change (FC) (Salmonella typhimurium [16]): 3 | MIC (Candida tropicalis): 250 µg/mL (≈ 527 µM) | fold change (FC) (Salmonella typhimurium [17]): 0 | MIC (Pichia kudriavzevii): 250 µg/mL (≈ 527 µM) | fold change (FC) (Salmonella typhimurium [18]): 0.81 | MIC (Aspergillus niger): 250 µg/mL (≈ 527 µM) | fold change (FC) (Salmonella typhimurium [19]): 0.33 | MIC (Nakaseomyces glabratus): 125 µg/mL (≈ 263 µM) | fold change (FC) (Salmonella typhimurium [20]): 0.67 | MIC (Fusarium solani): 250 µg/mL (≈ 527 µM) | MIC (Aspergillus parasiticus): 250 µg/mL (≈ 527 µM) | fold change (FC) (Salmonella typhimurium [21]): 0.81 | fold change (FC) (Salmonella typhimurium [22]): 3.69 | fold change (FC) (Salmonella typhimurium [23]): 1.67 | fold change (FC) (Salmonella typhimurium [24]): 0 | fold change (FC) (Salmonella typhimurium [25]): 0.33
